In ChEMBL document CHEMBL3271993, “Synthesis and some pharmacological properties of five analogs of oxytocin having L-homocysteine in position 6” (J Med Chem, 1976):
Starred links: 1 amine or outer side, 2 acyl side, 3 side chain; linkers in the order of their positions; H or OH if unused. Positions of bridges follow the written chain, without caps; N, C: chain ends. Non-standard residues stand in square brackets, D forms with d. Residues, ends and D or L forms follow the SMILES beside them. hCys = N[C@@H](CCS)C(=O)O; X1 = O=C(CCCS[*:2])[*:1]; X2 = O=C(CS[*:2])[*:1]

Legend:
[1] = molecular target: T1, Oxytocin receptor (Rattus norvegicus) (UniProt P70536); experiment: Agonist activity at oxytocin receptor in rat uterus; format: tissue-based
T1 sequence (whole entry): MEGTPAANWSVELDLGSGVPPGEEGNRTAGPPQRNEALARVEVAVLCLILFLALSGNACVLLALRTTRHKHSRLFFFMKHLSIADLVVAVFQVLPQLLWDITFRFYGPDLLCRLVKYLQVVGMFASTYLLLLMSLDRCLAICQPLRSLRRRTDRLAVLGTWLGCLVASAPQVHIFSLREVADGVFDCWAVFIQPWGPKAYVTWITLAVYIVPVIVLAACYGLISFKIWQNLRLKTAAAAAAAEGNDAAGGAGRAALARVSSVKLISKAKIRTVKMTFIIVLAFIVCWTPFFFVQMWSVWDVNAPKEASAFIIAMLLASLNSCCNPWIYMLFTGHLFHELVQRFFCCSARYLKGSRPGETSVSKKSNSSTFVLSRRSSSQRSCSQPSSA
Procedure, shortened: (§1)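 Purified analogs tested against U.S.P. Agonist activity expressed as units per mg, given as mean potency ± standard error.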

[2] = organism: Gallus gallus; experiment: Agonist activity at oxytocin receptor in chicken by avian vasodepressor assay; procedure, shortened: as §1
[3] = Antagonist activity at oxytocin receptor in chicken assessed as inhibition of synthetic oxytocin-induced response by avian vasodepressor assay; parameters: species or system Gallus gallus
Procedure, shortened: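 Inhibitory potency given as pA2 (Schild): the negative log of the average molar antagonist concentration that reduces the response to 2x units of agonist to the level of x units of agonist.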

[4] = molecular target: T2, Oxytocin receptor (Rattus norvegicus, UniProt P70536); experiment: Antagonist activity at oxytocin receptor in rat uterus assessed as inhibition of synthetic oxytocin-induced response treated 1.5 to 2 mins prior to oxytocin challenge; format: tissue-based; conditions: read-out: pA2 (converted)
T2 sequence (P70536 whole entry): T1 sequence (whole entry)
Procedure, shortened: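 Antagonist injected 1.5-2 min before synthetic oxytocin, giving any agonist response time to finish. Potency given as pA2 (Schild): the negative log of the average molar antagonist concentration that brings the response to 2x agonist units down to that of x units.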

Row | Compound | Activity [1] | Activity [2] | pA2 [3] | Kb [4]
1 | CC[C@H](C)[C@@H]1NC(=O)[C@H](Cc2ccc(O)cc2)NC(=O)CCSSC[C@H](C(=O)N2CCC[C@H]2C(=O)N[C@@H](CC(C)C)C(=O)NCC(N)=O)NC(=O)[C@H](CC(N)=O)NC(=O)[C@H](CCC(N)=O)NC1=O | 803 U/mg | 975 U/mg | – | –
2 | CC[C@H](C)[C@@H]1NC(=O)[C@H](Cc2ccc(O)cc2)NC(=O)[C@@H](N)CCSSCC[C@@H](C(=O)N2CCC[C@H]2C(=O)N[C@@H](CC(C)C)C(=O)NCC(N)=O)NC(=O)[C@H](CC(N)=O)NC(=O)[C@H](CCC(N)=O)NC1=O | – | – | 6.48 | 0.955 µM
3 | CC[C@H](C)[C@@H]1NC(=O)[C@H](Cc2ccc(O)cc2)NC(=O)CCSSCC[C@@H](C(=O)N2CCC[C@H]2C(=O)N[C@@H](CC(C)C)C(=O)NCC(N)=O)NC(=O)[C@H](CC(N)=O)NC(=O)[C@H](CCC(N)=O)NC1=O | 22 U/mg | – | 7.57 | –
4 | CC[C@H](C)[C@@H]1NC(=O)[C@H](Cc2ccc(O)cc2)NC(=O)[C@@H](N)CSSC[C@@H](C(=O)N2CCC[C@H]2C(=O)N[C@@H](CC(C)C)C(=O)NCC(N)=O)NC(=O)[C@H](CC(N)=O)NC(=O)[C@H](CCC(N)=O)NC1=O | 546 U/mg | 507 U/mg | – | –

Next, values leading:

Row | Activity [1] | Activity [2] | pA2 [3] | Kb [4] | Compound
5 | 12 U/mg | 0.2 U/mg | – | – | CC[C@H](C)[C@@H]1NC(=O)[C@H](Cc2ccc(O)cc2)NC(=O)[C@@H](N)CSSCC[C@@H](C(=O)N2CCC[C@H]2C(=O)N[C@@H](CC(C)C)C(=O)NCC(N)=O)NC(=O)[C@H](CC(N)=O)NC(=O)[C@H](CCC(N)=O)NC1=O
6 | 37 U/mg | 0.3 U/mg | – | – | CC[C@H](C)[C@@H]1NC(=O)[C@H](Cc2ccc(O)cc2)NC(=O)CSSCC[C@@H](C(=O)N2CCC[C@H]2C(=O)N[C@@H](CC(C)C)C(=O)NCC(N)=O)NC(=O)[C@H](CC(N)=O)NC(=O)[C@H](CCC(N)=O)NC1=O (YIQN[hCys]PLG-NH2; linker N-5 via X2)
7 | 0.3 U/mg | – | 7.34 | 0.182 µM | CC[C@H](C)[C@@H]1NC(=O)[C@H](Cc2ccc(O)cc2)NC(=O)CCCSSCC[C@@H](C(=O)N2CCC[C@H]2C(=O)N[C@@H](CC(C)C)C(=O)NCC(N)=O)NC(=O)[C@H](CC(N)=O)NC(=O)[C@H](CCC(N)=O)NC1=O (YIQN[hCys]PLG-NH2; linker N-5 via X1)
